According to ChEMBL document CHEMBL3627681, “Synthesis and biological evaluation of 1,3-diaryl pyrazole derivatives as potential antibacterial and anti-inflammatory agents” (2015):
≈ marks a conversion by molar mass, not a printed value.

Assays:
Pseudomonas aeruginosa [1] = assay: Antibacterial activity against Pseudomonas aeruginosa 2742 after 24 hrs by two-fold serial dilution method; type: functional; details: Pseudomonas aeruginosa, 2742, 24 h
How it was run: (§1)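 Broth microdilution in Mueller-Hinton broth over final concentrations of 64–0.5. Bacteria were grown to mid-log phase and diluted 1000-fold, then inoculated at 10⁵ CFU/mL. Compounds were dissolved in DMSO, with final DMSO at most 0.05%. Plates were incubated 24 h at 37 °C and growth read as absorbance at 650 nm. MIC is the concentration giving complete growth inhibition. Three independent runs.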

Escherichia coli [2] = assay: Antibacterial activity against Escherichia coli KCTC 1924 after 24 hrs by two-fold serial dilution method; type: functional; details: KCTC 1924, 24 h; how it was run: as §1
Staphylococcus aureus [3] = assay: Antibacterial activity against methicillin-resistant Staphylococcus aureus CCARM 3506 after 24 hrs by two-fold serial dilution method; type: functional; details: CCARM 3506, 24 h
How it was run: (§2)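 Broth microdilution in Mueller-Hinton broth. Bacteria grown to mid-log phase, diluted 1000-fold, and inoculated at 10⁵ CFU/mL. Test compounds in DMSO, final DMSO not above 0.05%, final concentrations 64-0.5 µg/mL. Incubation 24 h at 37 °C, growth read as absorbance at 650 nm. MIC taken as the lowest concentration giving complete growth inhibition. Run three times.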

Streptococcus mutans = assay: Antibacterial activity against Streptococcus mutans 3065 after 24 hrs by two-fold serial dilution method; type: functional; details: Streptococcus mutans, 3065, 24 h; how it was run: as §1
Candida albicans = assay: Antifungal activity against Candida albicans 7535 by two-fold serial dilution method; type: functional
Staphylococcus aureus [4] = assay: Antibacterial activity against quinolone-resistant Staphylococcus aureus CCARM 3519 after 24 hrs by two-fold serial dilution method; type: functional; details: CCARM 3519, 24 h; how it was run: as §2
Pseudomonas aeruginosa [5] = assay: Antibacterial activity against Pseudomonas aeruginosa 2004 after 24 hrs by two-fold serial dilution method; type: functional; details: Pseudomonas aeruginosa, 2004, 24 h; how it was run: as §1
Staphylococcus aureus [6] = assay: Antibacterial activity against Staphylococcus aureus RN4220 after 24 hrs by two-fold serial dilution method; type: functional; details: RN4220, 24 h; how it was run: as §2
Escherichia coli [7] = assay: Antibacterial activity against Escherichia coli CCARM 1356 after 24 hrs by two-fold serial dilution method; type: functional; details: CCARM 1356, 24 h; how it was run: as §1
Staphylococcus aureus [8] = assay: Antibacterial activity against methicillin-resistant Staphylococcus aureus CCARM 3167 after 24 hrs by two-fold serial dilution method; type: functional; details: CCARM 3167, 24 h; how it was run: as §2
Staphylococcus aureus [9] = assay: Ratio of moxifloxacin MIC to compound MIC for quinolone-resistant Staphylococcus aureus CCARM 3505 after 24 hrs by two-fold serial dilution method; type: functional
Escherichia coli [10] = assay: Ratio of moxifloxacin MIC to compound MIC for Escherichia coli CCARM 1356 after 24 hrs by two-fold serial dilution method; type: functional
Staphylococcus aureus [11] = assay: Ratio of gatifloxacin MIC to compound MIC for quinolone-resistant Staphylococcus aureus CCARM 3505 after 24 hrs by two-fold serial dilution method; type: functional
Staphylococcus aureus [12] = assay: Ratio of gatifloxacin MIC to compound MIC for quinolone-resistant Staphylococcus aureus CCARM 3519 after 24 hrs by two-fold serial dilution method; type: functional
Staphylococcus aureus [13] = assay: Antibacterial activity against Staphylococcus aureus 209 after 24 hrs by two-fold serial dilution method; type: functional; details: Staphylococcus aureus, 209, 24 h; how it was run: as §2
Mus musculus = assay: Antiinflammatory activity in mouse assessed as inhibition of xylene-induced ear edema at 50 mg/kg, ip administered 30 mins before xylene challenge relative to control; type: functional
How it was run: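 Mice received compound freshly dissolved in DMSO, 50 mg/kg ip at 0.05 mL/20 g body weight; vehicle controls got DMSO alone. After 30 min, 20 µL xylene was applied to the right ear. After a further 30 min, 7 mm plugs were cut from treated and untreated ears and edema taken as their weight difference. Result is % edema reduction versus vehicle controls.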

Staphylococcus aureus [14] = assay: Antibacterial activity against quinolone-resistant Staphylococcus aureus CCARM 3505 after 24 hrs by two-fold serial dilution method; type: functional; details: CCARM 3505, 24 h; how it was run: as §2
Staphylococcus aureus [15] = assay: Antibacterial activity against Staphylococcus aureus 503 after 24 hrs by two-fold serial dilution method; type: functional; details: Staphylococcus aureus, 503, 24 h; how it was run: as §2
Salmonella typhimurium = assay: Antibacterial activity against Salmonella typhimurium 2421 after 24 hrs by two-fold serial dilution method; type: functional, Salmonella enterica subsp. enterica serovar Typhimurium; details: Salmonella enterica, 2421, 24 h; how it was run: as §1
Staphylococcus aureus [16] = assay: Ratio of moxifloxacin MIC to compound MIC for quinolone-resistant Staphylococcus aureus CCARM 3519 after 24 hrs by two-fold serial dilution method; type: functional
Staphylococcus aureus [17] = assay: Ratio of oxacillin MIC to compound MIC for methicillin-resistant Staphylococcus aureus CCARM 3506 after 24 hrs by two-fold serial dilution method; type: functional
Escherichia coli [18] = assay: Ratio of gatifloxacin MIC to compound MIC for Escherichia coli CCARM 1356 after 24 hrs by two-fold serial dilution method; type: functional
Staphylococcus aureus [19] = assay: Ratio of norfloxacin MIC to compound MIC for methicillin-resistant Staphylococcus aureus CCARM 3506 after 24 hrs by two-fold serial dilution method; type: functional

| SMILES | MIC (Pseudomonas aeruginosa [1]) | MIC (Escherichia coli [2]) | MIC (Staphylococcus aureus [3]) | MIC (Streptococcus mutans) | MIC (Candida albicans) | MIC (Staphylococcus aureus [4]) | MIC (Pseudomonas aeruginosa [5]) | MIC (Staphylococcus aureus [6]) | MIC (Escherichia coli [7]) | MIC (Staphylococcus aureus [8]) | Ratio (Staphylococcus aureus [9]) | Ratio (Escherichia coli [10]) | Ratio (Staphylococcus aureus [11]) | Ratio (Staphylococcus aureus [12]) | MIC (Staphylococcus aureus [13]) | inhibition in vivo at 50 mg/kg (Mus musculus) | MIC (Staphylococcus aureus [14]) | MIC (Staphylococcus aureus [15]) | MIC (Salmonella typhimurium) | Ratio (Staphylococcus aureus [16]) | other results |
| --- | --- | --- | --- | --- | --- | --- | --- | --- | --- | --- | --- | --- | --- | --- | --- | --- | --- | --- | --- | --- | --- |
| N=C(N)N/N=C/c1cn(-c2ccc([N+](=O)[O-])cc2[N+](=O)[O-])nc1-c1ccc(Cl)cc1Cl | > 64 µg/mL | 2 µg/mL (≈ 4.32 µM) | 2 µg/mL (≈ 4.32 µM) | 4 µg/mL (≈ 8.63 µM) | 2 µg/mL (≈ 4.32 µM) | 2 µg/mL (≈ 4.32 µM) | > 64 µg/mL | 2 µg/mL (≈ 4.32 µM) | 8 µg/mL (≈ 17.3 µM) | 2 µg/mL (≈ 4.32 µM) | 2 | 16 | 4 | 2 | 2 µg/mL (≈ 4.32 µM) | 61.9% | 2 µg/mL (≈ 4.32 µM) | 2 µg/mL (≈ 4.32 µM) | 8 µg/mL (≈ 17.3 µM) |  |  |
| N=C(N)N/N=C/c1cn(-c2ccc([N+](=O)[O-])cc2[N+](=O)[O-])nc1-c1ccc(Br)cc1 | > 64 µg/mL | 2 µg/mL (≈ 4.23 µM) | 1 µg/mL (≈ 2.11 µM) | 2 µg/mL (≈ 4.23 µM) | 1 µg/mL (≈ 2.11 µM) | 2 µg/mL (≈ 4.23 µM) | > 64 µg/mL | 2 µg/mL (≈ 4.23 µM) | 4 µg/mL (≈ 8.45 µM) | 2 µg/mL (≈ 4.23 µM) |  |  | 4 |  | 2 µg/mL (≈ 4.23 µM) | 69.6% | 2 µg/mL (≈ 4.23 µM) | 2 µg/mL (≈ 4.23 µM) | 4 µg/mL (≈ 8.45 µM) | 2 | Ratio (Staphylococcus aureus [17]): 64; Ratio (Escherichia coli [18]): 4 |
| Cc1cccc(-c2nn(-c3ccc([N+](=O)[O-])cc3[N+](=O)[O-])cc2/C=N/NC(=N)N)c1 | > 64 µg/mL | 2 µg/mL (≈ 4.9 µM) | 2 µg/mL (≈ 4.9 µM) | 4 µg/mL (≈ 9.79 µM) | 2 µg/mL (≈ 4.9 µM) | 4 µg/mL (≈ 9.79 µM) | > 64 µg/mL | 2 µg/mL (≈ 4.9 µM) | 8 µg/mL (≈ 19.6 µM) | 2 µg/mL (≈ 4.9 µM) |  | 16 |  |  | 2 µg/mL (≈ 4.9 µM) | 76.9% | 2 µg/mL (≈ 4.9 µM) | 2 µg/mL (≈ 4.9 µM) | 8 µg/mL (≈ 19.6 µM) |  |  |
| N=C(N)N/N=C/c1cn(-c2ccc([N+](=O)[O-])cc2[N+](=O)[O-])nc1-c1cccc(Br)c1 | > 64 µg/mL | 2 µg/mL (≈ 4.23 µM) | 1 µg/mL (≈ 2.11 µM) | 4 µg/mL (≈ 8.45 µM) | 1 µg/mL (≈ 2.11 µM) | 2 µg/mL (≈ 4.23 µM) | > 64 µg/mL | 1 µg/mL (≈ 2.11 µM) | 4 µg/mL (≈ 8.45 µM) | 1 µg/mL (≈ 2.11 µM) | 2 |  | 4 | 2 | 2 µg/mL (≈ 4.23 µM) | 81.7% | 2 µg/mL (≈ 4.23 µM) | 2 µg/mL (≈ 4.23 µM) | 4 µg/mL (≈ 8.45 µM) | 2 | Ratio (Staphylococcus aureus [19]): 4; Ratio (Staphylococcus aureus [17]): 64; Ratio (Escherichia coli [18]): 4 |
| Cc1ccc(-c2nn(-c3ccc([N+](=O)[O-])cc3[N+](=O)[O-])cc2/C=N/NC(=N)N)c(C)c1 | > 64 µg/mL | 2 µg/mL (≈ 4.73 µM) | 2 µg/mL (≈ 4.73 µM) | 4 µg/mL (≈ 9.47 µM) | 2 µg/mL (≈ 4.73 µM) | 4 µg/mL (≈ 9.47 µM) | > 64 µg/mL | 2 µg/mL (≈ 4.73 µM) | 8 µg/mL (≈ 18.9 µM) | 2 µg/mL (≈ 4.73 µM) |  | 16 |  |  | 4 µg/mL (≈ 9.47 µM) | 79.6% | 2 µg/mL (≈ 4.73 µM) | 4 µg/mL (≈ 9.47 µM) | 8 µg/mL (≈ 18.9 µM) |  |  |
